Data as given in BindingDB's records for doi:10.1021/acs.jmedchem.9b01336 (University of Naples Federico II, 2020).

Tests used:
[1] = molecular target: T1, Proto-oncogene tyrosine-protein kinase receptor Ret (Homo sapiens, UniProt P07949); assay: Inhibition of RET isoform 9 M918T mutant in human MZ-CRC-1 cells assessed as reduction in cell proliferation supplemented with fresh medium containing compound for every 2 to 3 days and measured during compound dosing
Procedure, shortened: (§1)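 TT (200000/well) or MZ-CRC-1 (100000/well) seeded in 10% FCS; drug or vehicle from next day, refreshed every 2–3 days; counted every 2–3 days; IC50 by curve fitting of last-day growth.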
Target sequence in this assay (P07949 29-1114 M918T limits assumed): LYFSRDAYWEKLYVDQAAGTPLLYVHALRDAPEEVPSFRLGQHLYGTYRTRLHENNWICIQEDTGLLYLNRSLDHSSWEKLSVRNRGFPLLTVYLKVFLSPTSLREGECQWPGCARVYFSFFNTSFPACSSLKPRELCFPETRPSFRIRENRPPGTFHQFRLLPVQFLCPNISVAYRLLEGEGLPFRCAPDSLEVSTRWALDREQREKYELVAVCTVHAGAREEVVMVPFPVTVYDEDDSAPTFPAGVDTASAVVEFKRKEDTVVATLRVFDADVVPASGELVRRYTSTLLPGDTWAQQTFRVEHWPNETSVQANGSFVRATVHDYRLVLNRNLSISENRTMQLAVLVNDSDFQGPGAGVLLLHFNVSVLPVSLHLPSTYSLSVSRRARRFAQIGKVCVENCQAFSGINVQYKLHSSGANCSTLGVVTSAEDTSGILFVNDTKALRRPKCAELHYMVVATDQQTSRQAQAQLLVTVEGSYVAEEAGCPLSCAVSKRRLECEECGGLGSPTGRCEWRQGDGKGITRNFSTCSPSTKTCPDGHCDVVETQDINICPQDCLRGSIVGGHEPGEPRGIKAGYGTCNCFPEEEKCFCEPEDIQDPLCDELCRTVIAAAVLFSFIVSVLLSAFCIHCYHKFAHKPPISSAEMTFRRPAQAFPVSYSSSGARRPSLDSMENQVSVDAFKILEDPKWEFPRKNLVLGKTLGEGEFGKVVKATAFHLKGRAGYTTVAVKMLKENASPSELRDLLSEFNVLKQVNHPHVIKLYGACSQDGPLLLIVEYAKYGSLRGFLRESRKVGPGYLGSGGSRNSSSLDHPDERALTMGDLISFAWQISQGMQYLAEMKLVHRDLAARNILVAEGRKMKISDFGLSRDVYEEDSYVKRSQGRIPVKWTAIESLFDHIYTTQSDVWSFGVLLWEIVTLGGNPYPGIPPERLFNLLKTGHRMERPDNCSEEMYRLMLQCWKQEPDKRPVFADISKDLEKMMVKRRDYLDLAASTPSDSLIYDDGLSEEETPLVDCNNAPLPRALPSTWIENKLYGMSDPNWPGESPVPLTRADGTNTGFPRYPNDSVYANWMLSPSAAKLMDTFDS

[2] = molecular target: T1, Proto-oncogene tyrosine-protein kinase receptor Ret; assay: Inhibition of RET isoform 9 C634W mutant in human TT cells assessed as reduction in cell proliferation supplemented with fresh medium containing compound for every 2 to 3 days and measured during compound dosing; procedure, shortened: as §1
Target sequence in this assay (P07949 29-1114 C634W limits assumed): as the sequence (P07949 29-1114 M918T limits assumed) above, with C606W, T890M counted along it

[3] = molecular target: T1, Proto-oncogene tyrosine-protein kinase receptor Ret; assay: Inhibition of CCDC6/RET in human TPC1 cells assessed as reduction in cell proliferation supplemented with fresh medium containing compound for every 2 to 3 days and measured during compound dosing
Target sequence in this assay (P07949 whole entry, looked up, canonical isoform): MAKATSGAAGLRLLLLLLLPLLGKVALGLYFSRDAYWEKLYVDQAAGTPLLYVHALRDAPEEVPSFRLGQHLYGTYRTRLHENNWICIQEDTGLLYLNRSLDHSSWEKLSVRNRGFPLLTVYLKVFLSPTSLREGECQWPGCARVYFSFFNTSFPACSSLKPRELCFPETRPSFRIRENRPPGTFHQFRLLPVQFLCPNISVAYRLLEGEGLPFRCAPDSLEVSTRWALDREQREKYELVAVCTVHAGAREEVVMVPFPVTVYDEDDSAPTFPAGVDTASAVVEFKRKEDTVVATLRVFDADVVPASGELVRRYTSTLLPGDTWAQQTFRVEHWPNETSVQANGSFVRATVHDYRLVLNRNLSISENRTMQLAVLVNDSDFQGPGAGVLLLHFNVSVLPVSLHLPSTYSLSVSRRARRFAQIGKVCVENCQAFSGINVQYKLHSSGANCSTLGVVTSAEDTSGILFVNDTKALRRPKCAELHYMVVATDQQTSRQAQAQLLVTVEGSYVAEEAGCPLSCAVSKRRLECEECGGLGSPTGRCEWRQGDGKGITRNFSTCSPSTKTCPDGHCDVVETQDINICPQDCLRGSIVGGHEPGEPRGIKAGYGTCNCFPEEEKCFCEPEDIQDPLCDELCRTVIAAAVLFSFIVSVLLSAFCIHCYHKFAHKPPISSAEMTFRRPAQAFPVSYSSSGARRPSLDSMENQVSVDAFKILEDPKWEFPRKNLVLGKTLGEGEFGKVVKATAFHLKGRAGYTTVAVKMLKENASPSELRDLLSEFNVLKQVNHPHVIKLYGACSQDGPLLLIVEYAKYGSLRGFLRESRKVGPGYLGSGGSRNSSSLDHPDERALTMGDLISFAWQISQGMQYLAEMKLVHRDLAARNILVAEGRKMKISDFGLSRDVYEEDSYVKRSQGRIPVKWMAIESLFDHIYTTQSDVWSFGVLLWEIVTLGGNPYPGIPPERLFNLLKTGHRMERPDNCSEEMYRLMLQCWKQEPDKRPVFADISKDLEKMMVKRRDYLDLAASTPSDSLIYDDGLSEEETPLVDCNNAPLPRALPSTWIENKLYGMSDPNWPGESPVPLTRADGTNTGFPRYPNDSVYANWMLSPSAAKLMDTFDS

[4] = molecular target: T1, Proto-oncogene tyrosine-protein kinase receptor Ret; assay: Inhibition of CCDC6/RET in human LC2/ad cells assessed as reduction in cell proliferation supplemented with fresh medium containing compound for every 2 to 3 days and measured during compound dosing
Target sequence in this assay (P07949 whole entry, looked up, canonical isoform): as above

[5] = Inhibition of RET isoform 15 C634R mutant (unknown origin) expressed in mouse BAF3 cells assessed as reduction in cell proliferation supplemented with fresh medium containing compound for every 2 to 3 days and measured daily
[6] = Inhibition of RET isoform 15 M918T mutant (unknown origin) expressed in mouse BAF3 cells assessed as reduction in cell proliferation supplemented with fresh medium containing compound for every 2 to 3 days and measured daily
[7] = Inhibition of RET isoform 9 C634Y mutant (unknown origin) expressed in mouse NIH/3T3 cells assessed as reduction in cell proliferation supplemented with fresh medium containing compound for every 2 to 3 days measured at 2 days interval during compound dosing

IC50 [1]: 0.67 nM | IC50 [2]: 0.67 nM | IC50 [3]: 0.67 nM | IC50 [4]: 0.67 nM | IC50 [5]: 1.7 nM | IC50 [6]: 1.6 nM | IC50 [7]: 4.2 nM
Compound: CC(C)(C)c1cc(NC(=O)Cc2ccc(-n3cnc4cc(-c5ccc(S(C)(=O)=O)cc5)ccc43)cc2)no1
